ASAP1 inh = inhibitors of human ASAP1 ArfGAP activity, primary screen, biochemical, fluorescence polarization; ASAP1-stimulated ARF1 GTP hydrolysis, GDP FP detection; 360,000 tested, 0.19% active; Arf-GAP with SH3 domain, ANK repeat and PH domain-containing protein 1 (Homo sapiens), …; AID 624377, 2012; inhibition, % at 16.5 µM;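 further: 0% = vehicle with enzyme and substrate and 100% = no enzyme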
TDP2 inh = human TDP2 enzyme inhibitors, primary screen, biochemical, epi absorbance, recombinant enzyme; inhibition, % at 12.8 µM; T5PNP hydrolysis, p-nitrophenol absorbance 415 nm; Tyrosyl-DNA phosphodiesterase 2 (Homo sapiens), O95551; 370,000 tested, 0.34% active;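 active means inhibition above the mean of all tested compounds plus 3 SD, set per campaign, cut at about 25% in these data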;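 further: 0% = DMSO with enzyme and 100% = buffer with substrate but no TDP2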
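test system = human TDP2 enzyme | input = TDP2 enzyme at 120 nM final | medium = 50 mM Tris-HCl pH 7.5 with Mg2+, KCl, DTT, BSA | also added = T5PNP substrate, 5 mM | times = 2 h at 37 °C | technique = epi absorbance | benchmarks = high control without enzyme, low control DMSO plus TDP2 | replication = each compound tested once, singlicate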
LEDGF integ inh = blockers of LEDGF/p75-dependent integrase strand transfer – biochemical, TR-FRET, high throughput, primary screen. HIV-1 integrase (with human LEDGF/p75). TR-FRET IN-LEDGF/p75 DNA integration, Eu/Cy5. inhibition, % at 3.7 µM. 370,000 tested, 0.64% active. AID 743269, 2014;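 active means inhibition above the screen-wide mean plus 3 SD, cut at about 13% in these data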;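 further: signal is the Cy5 over europium emission ratio at 671 and 618 nm; 0% = plate median of compound wells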
ARFGAP1 inhibitor = inhibitors of rat ARFGAP1 GAP activity, primary screen, biochemical, fluorescence polarization, GDP tracer. ADP-ribosylation factor GTPase-activating protein 1 (Rattus norvegicus), Q62848. 360,000 tested, 0.26% active. Arfgap1-stimulated ARF1 GTP hydrolysis, GDP FP detection. inhibition, % at 16.5 µM;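 active means inhibition above a per-plate limit, mean inhibition of low control wells plus 3 SD, cut at about 25% in these data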;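 further: 0% = DMSO wells with enzyme and 100% = wells lacking Arfgap1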
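Replicates: Single well per compound | Assay system: Truncated rat Arfgap1 GAP domain | Control set: No-Arfgap1 wells (100%) versus DMSO full-reaction wells (0%) | Times: Enzyme reaction 120 min at 25 °C after 20 min preincubation | Reagent: Human ARF1(Δ1-17)-GTP substrate | Measured by: Tracer-displacement fluorescence polarization with EDTA stop, 620/688 nm | Measure: Percent inhibition of Arfgap1-stimulated GTP hydrolysis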
UHRF1 binding = UHRF1 methylated DNA binding inhibitors, primary screen, counter-screen for MBD2 inhibitor project, biochemical, TR-FRET, human UHRF1, single concentration; UHRF1 binding to methylated oligo; 370,000 tested, 0.75% active; AID 687016, 2013; inhibition, % at 4.4 µM; in the data active means inhibition above about 21%;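 further: UHRF1 SRA domain binding a hemimethylated CpG hairpin DNA probe; 0% = median of test compound wells and 100% = reference inhibitor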
MBD2 DNA inh = inhibitors of MBD2 binding to methylated DNA, primary screen, biochemical, TR-FRET, DNA-binding domain, human; AID 686964, 2013; inhibition, % at 4.4 µM; Methyl-CpG-binding domain protein 2 (Homo sapiens), Q9UBB5; MBD2 binding to methylated oligonucleotide; 370,000 tested, 0.31% active; in the data active means inhibition above about 13%
Target sequence (Q9UBB5 whole entry, looked up, the tested form may be a part): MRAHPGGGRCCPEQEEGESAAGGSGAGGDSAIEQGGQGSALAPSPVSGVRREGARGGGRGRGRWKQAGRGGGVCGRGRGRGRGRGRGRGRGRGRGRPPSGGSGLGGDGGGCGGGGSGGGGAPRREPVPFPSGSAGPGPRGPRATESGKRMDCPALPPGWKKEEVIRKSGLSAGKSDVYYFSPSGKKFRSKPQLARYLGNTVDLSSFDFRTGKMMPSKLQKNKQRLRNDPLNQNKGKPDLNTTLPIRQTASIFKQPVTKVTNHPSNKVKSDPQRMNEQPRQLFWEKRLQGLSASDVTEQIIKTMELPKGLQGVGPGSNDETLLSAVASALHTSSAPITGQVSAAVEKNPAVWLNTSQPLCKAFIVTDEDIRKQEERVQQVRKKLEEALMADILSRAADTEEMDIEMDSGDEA
TDP2 inh conf = human TDP2 enzyme inhibitors, retest, confirmation, biochemical, epi absorbance, recombinant enzyme; shares compounds with TDP2 inh; absorbance read-out; inhibition, % at 12.8 µM; 1,100 tested, 22% active; AID 743263, 2014;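 further: 0% = vehicle with enzyme and 100% = no enzyme buffer only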
IN multimer act = HIV-1 IN multimer formation enhancers, counter-screen for LEDGF/p75 integration inhibitor project, biochemical, TR-FRET; shares compounds with LEDGF integ inh; TR-FRET HIV-1 integrase multimerization; activation, % at 7.7 µM; 2,000 tested, 17% active; AID 1053131, 2014; in the data active means activation above about 8.9%
TR-FRET interf = TR-FRET optical interference artefacts, confirmation, artefact control for LEDGF/p75-dependent integration inhibitor project, biochemical, HIV-1 IN multimerization; shares compounds with LEDGF integ inh; TR-FRET optical interference counterscreen; inhibition, % at 7.7 µM; 2,000 tested, under 10 active; AID 1053135, 2014;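 active means inhibition above the mean over all tested compounds plus 3 SD, which no compound reached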;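 further: 0% = integrase with antibodies and DMSO and 100% = antibodies without integrase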
IN-LEDGF confirm = inhibitors of HIV-1 IN-LEDGF/p75 DNA integration, confirmation, biochemical, TR-FRET. shares compounds with LEDGF integ inh. AID 1053136, 2014. 2,000 tested, 36% active. inhibition, % at 3.7 µM. TR-FRET LEDGF/p75-dependent HIV-1 integration; in the data active means inhibition above about 14%
* = called active by the depositor. Shown are actives, neighbours in structure and some others; about 2% of the full set was active somewhere. Unless noted, no stated cut-off is given here; in the data, active means inhibition above about 25%; inactive means the rest.

What do the screens show for `CCC(=Nc1ccccc1N)c1c(O)[nH]c(=O)[nH]c1=O`?
ASAP1 inh: 10; TDP2 inh: 25*; LEDGF integ inh: 1; ARFGAP1 inhibitor: -1; UHRF1 binding: -7; MBD2 DNA inh: -4; TDP2 inh conf: 13

Results for CC(C)c1ccc(N2C(=O)NC(=O)/C(=C\C=C\c3ccco3)C2=O)cc1 ?
ASAP1 inh: 4; TDP2 inh: 8; LEDGF integ inh: 23*; ARFGAP1 inhibitor: 10; UHRF1 binding: 24*; MBD2 DNA inh: 3; IN multimer act: 2; TR-FRET interf: -6; IN-LEDGF confirm: 31*

Results for COC(=O)C(O)(c1c(C)[nH]n(-c2ccccc2)c1=O)C(F)(F)F (stereo not drawn) ?
ASAP1 inh: 10; TDP2 inh: 27*; LEDGF integ inh: 26*; ARFGAP1 inhibitor: 11; UHRF1 binding: -1; MBD2 DNA inh: -8; TDP2 inh conf: 44*; IN multimer act: 1; TR-FRET interf: -4; IN-LEDGF confirm: 12

Results for COc1cc(O)c2c(c1)/C=C/C[C@H](O)[C@H](O)[C@@H](O)/C=C/C[C@H](C)OC2=O ?
TDP2 inh: 7; LEDGF integ inh: 1; UHRF1 binding: 1; MBD2 DNA inh: 4

How did CCc1ccc(N2C(=O)NC(=O)/C(=C/c3cccn3CCOc3ccc(C)cc3)C2=O)cc1 do in these assays?
ASAP1 inh: 4; TDP2 inh: 3; LEDGF integ inh: -2; ARFGAP1 inhibitor: -7; UHRF1 binding: 0; MBD2 DNA inh: 2

How did Clc1ccc2[nH]c3c(c2c1)CCNC3 do in these assays?
ASAP1 inh: -7; TDP2 inh: 3; LEDGF integ inh: 5; ARFGAP1 inhibitor: -7; UHRF1 binding: -2; MBD2 DNA inh: 2

How did O=C1C(Cl)=CC(=Nc2ccc(O)cc2)C=C1Cl do in these assays?
ASAP1 inh: -14; TDP2 inh: 4; LEDGF integ inh: 8; ARFGAP1 inhibitor: -2; UHRF1 binding: -6; MBD2 DNA inh: -9

What do the screens show for `Cc1cccc2c1=NC(=O)/C(=C/c1c(O)[nH]c(=O)[nH]c1=O)C=2`?
ASAP1 inh: -2; TDP2 inh: 32*; LEDGF integ inh: 1; ARFGAP1 inhibitor: 9; UHRF1 binding: -10; MBD2 DNA inh: -6; TDP2 inh conf: 38*

What do the screens show for `CN1C(=O)/C(=C/c2cccn2-c2ccc3ccccc3c2)C(=O)NC1=S`?
ASAP1 inh: -9; TDP2 inh: 7; LEDGF integ inh: 18*; ARFGAP1 inhibitor: -14; UHRF1 binding: 0; MBD2 DNA inh: -2; IN multimer act: 6; TR-FRET interf: -29; IN-LEDGF confirm: 30*

Results for Nc1c(C(=O)NCCCc2ccccc2)c2nc3ccccc3nc2n1Cc1cccs1 ?
ASAP1 inh: 10; TDP2 inh: 60*; LEDGF integ inh: 26*; ARFGAP1 inhibitor: 2; UHRF1 binding: 10; MBD2 DNA inh: 1; TDP2 inh conf: 2; IN multimer act: -2; TR-FRET interf: 8; IN-LEDGF confirm: -3
